From PubChem
ASAP1 inh: inhibitors of human ASAP1 ArfGAP activity, primary screen, biochemical, fluorescence polarization. AID 624377, 2012. 360,000 tested, 0.19% active. inhibition, % at 16.5 µM. Arf-GAP with SH3 domain, ANK repeat and PH domain-containing protein 1 (Homo sapiens), …. ASAP1-stimulated ARF1 GTP hydrolysis, GDP FP detection; in the data active = inhibition above about 25%;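 note: 0% = vehicle with enzyme and substrate and 100% = no enzyme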
PKD1 kinase inh: inhibitors of human PKD1 kinase, biochemical, fluorescence polarization; 200,000 tested, 0.056% active; inhibition, % (no concentration beside the values); Serine/threonine-protein kinase D1 (Homo sapiens), Q15139; PKD1 kinase fluorescence polarization assay; AID 797, 2007; in the data active = inhibition above about 50%
ARFGAP1 inhibitor: inhibitors of rat ARFGAP1 GAP activity, primary screen, biochemical, fluorescence polarization, GDP tracer; ADP-ribosylation factor GTPase-activating protein 1 (Rattus norvegicus), Q62848; Arfgap1-stimulated ARF1 GTP hydrolysis, GDP FP detection; inhibition, % at 16.5 µM; 360,000 tested, 0.26% active; AID 651572, 2012;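 active = inhibition above a per-plate limit, mean inhibition of low control wells plus 3 SD, cut at about 25% in these data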;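 note: 0% = DMSO wells with enzyme and 100% = wells lacking Arfgap1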
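Material – truncated rat Arfgap1 GAP domain · Buffer or medium – HEPES-based buffer, pH 7.5 · Reagent – human ARF1(Δ1-17)-GTP substrate · Dosing – 16.5 µM single point, 1.26% DMSO · Schedule – GTP hydrolysis reaction 2 h at 25 °C · Technique – GDP detection by fluorescence polarization · Benchmarks – No-Arfgap1 wells (100%) versus DMSO full-reaction wells (0%) · Repeats – single replicate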
PP5 primary: PP5 phosphatase inhibitors, primary screen, biochemical, fluorescence. purified PP5c, OMFP substrate fluorescence. inhibition, % at 6.7 µM. 320,000 tested, 0.18% active. AID 1987, 2009;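 active = inhibition above the campaign's mean inhibition across all tested compounds plus 3 SD, cut at about 9.5% in these data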;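 note: 0% = DMSO only and 100% = 100 µM cantharidin control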
ARFGAP1 confirm: ARFGAP1 inhibitor hit confirmation, biochemical, fluorescence polarization, triplicate | shares compounds with ARFGAP1 inhibitor | ARFGAP1-stimulated ARF1 GTP hydrolysis, GDP tracer FP | 890 tested, 30% active | inhibition, % at 16.5 µM;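 active = average inhibition over triplicates above the hit cutoff set in the earlier primary screen, cut at about 25% in these data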;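 note: 0% = Arfgap1 plus ARF1-GTP with DMSO and 100% = wells lacking Arfgap1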
Target sequence (Q62848 whole entry, looked up): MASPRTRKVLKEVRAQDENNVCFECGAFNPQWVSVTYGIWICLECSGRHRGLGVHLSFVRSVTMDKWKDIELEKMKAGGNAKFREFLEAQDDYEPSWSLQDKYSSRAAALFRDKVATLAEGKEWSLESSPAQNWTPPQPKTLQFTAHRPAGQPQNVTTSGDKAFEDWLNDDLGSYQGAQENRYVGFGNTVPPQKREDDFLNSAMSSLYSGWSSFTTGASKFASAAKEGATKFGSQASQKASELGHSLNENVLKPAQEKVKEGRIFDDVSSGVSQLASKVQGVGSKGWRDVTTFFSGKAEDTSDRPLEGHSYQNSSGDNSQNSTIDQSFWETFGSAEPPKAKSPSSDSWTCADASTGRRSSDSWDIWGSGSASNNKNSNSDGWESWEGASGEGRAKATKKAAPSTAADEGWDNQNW
Active calls of the source: *; nt = not tested or not shown. Compounds with a hit are over-represented: about 0.54% of the library has one in this group of screens.

SMILES | ASAP1 inh | PKD1 kinase inh | ARFGAP1 inhibitor | PP5 primary | ARFGAP1 confirm
COc1ccc(-n2c(SCCNCCO)nc3sc4c(c3c2=O)CCCC4)cc1 | 9.2 | nt | 32.0* | 1.4 | 22.2
CCCCNC(=O)C1(C)CCCCN1C(=O)c1cncc(Br)c1 (stereo unspecified) | -4.4 | nt | 5.8 | nt | nt
COC(=O)N1CCCCC1c1cc(C(=O)NCc2ccccc2)no1 (stereo unspecified) | 1.0 | nt | -2.9 | nt | nt
O=C(COC(=O)/C=C/c1ccc2ccccc2n1)NNC(=O)c1ccccc1 | -15.9 | nt | 48.7* | nt | -0.6
CC(C)(C)OC(=O)N1CCC[C@H]1C(=O)NCC1CCC(C(=O)O)CC1 (stereo partly specified) | 5.0 | -8.4 | 26.3* | -3.3 | -0.6
O=[N+]([O-])c1cccc(/C=C/c2nc3ccc([N+](=O)[O-])cc3[nH]2)c1 | 6.9 | 9.4 | 25.0* | 1.8 | 25.9*
O=C(Nc1nc(-c2cccc3ccccc23)cs1)c1ccc2c(c1)S(=O)(=O)c1ccccc1C2=O | -7.9 | -11.4 | 34.0* | 0.7 | 0.4
CC(=O)Nc1ccc(NC(=O)c2cc(=O)c3cc(C)c(C)cc3o2)cc1 | 9.8 | nt | 28.7* | 1.6 | 17.4
CCCN(CCC)CCCNC(=O)c1cc2c(-c3ccc(OC)c(OC)c3)nn(C)c2s1 | 22.6 | nt | 46.8* | -1.7 | 85.1*
O=C(O)CC1(C(=O)O)CC2C=CC1C2 (stereo unspecified) | 7.9 | nt | 25.3* | nt | 0.6
O=C(N/N=C/C(Cl)=C/c1ccccc1)c1ccc2c(c1)OCO2 | 23.3 | nt | 28.9* | -0.8 | 36.0*
Cc1cccc(OCC(=O)OC2CCN(C)CC2)c1 | -4.0 | 6.5 | 26.4* | 1.0 | -0.1
Cc1ccc2oc(=O)c3cc(C(=O)NCCCN4CCC(C)CC4)sc3c2c1 | 3.5 | nt | -10.1 | nt | nt
Nc1[nH]c(C(=O)c2ccc(Br)cc2)c(-c2ccc3ccccc3c2)c1C(=O)NCCc1c[nH]c2ccccc12 | 1.7 | nt | 19.9 | nt | nt
O=C(c1ccncc1)N1CCN(S(=O)(=O)c2cccc(Cl)c2)CC1 | -7.1 | nt | 26.7* | -1.9 | 0.3
COC(=O)C1=C(C)N(C)C(=NCc2ccccc2C(F)(F)F)NC1c1cccc(F)c1 (stereo unspecified) | 1.1 | nt | -5.8 | nt | nt
CC#CCN(Cc1ccco1)C(=O)C1CCC(=O)N(CCc2cccc(F)c2)C1 (stereo unspecified) | -2.5 | nt | 28.1* | nt | -3.1
CC(NC(=O)CC1CCCCC1)c1ccccc1 (stereo unspecified) | 0.8 | nt | -2.4 | 6.1 | nt
Cc1nc2ccc([N+](=O)[O-])cc2[nH]1 | 3.3 | 0.4 | 6.3 | 1.9 | nt
O=C(Nc1cccnc1)c1ccc(CSc2ccc(Cl)cc2)o1 | 7.8 | nt | 0.6 | nt | nt
C=C(C)CC1(NC(C)c2ccccc2)CCCCC1 (stereo unspecified) | 11.7 | -11.7 | 30.6* | 1.9 | -0.8
Cc1cc(=O)n(-c2ccc(C(=O)O)cc2)[nH]1 | 4.9 | -3.6 | 27.9* | 6.1 | -1.4
COc1ccc(NC(=O)Nc2ccc(F)cc2)cn1 | -3.5 | nt | 25.2* | -1.8 | 3.4
CSc1ccc(/C=N/NC(=O)c2ccc3nc[nH]c3c2)cc1 | 11.8 | nt | 27.6* | nt | 4.1
COC(=O)c1cccc2c([N+](=O)[O-])c(NC(C)=O)cc(C(=O)OC)c12 | -9.5 | nt | -8.4 | nt | nt
O=C(Nc1ccc(-c2nc3ccccc3[nH]2)cc1)c1ccc2c(c1)OCO2 | 20.9 | -5.1 | 25.8* | 1.8 | 31.7*
C(=N\n1cnnc1)/c1cn(Cc2ccccc2)c2ccccc12 | -4.8 | -8.4 | -2.5 | 2.2 | nt
Cc1cc2c(nc1C)CCCN2Cc1ccc(Br)cc1 | -1.2 | nt | -1.0 | nt | nt
CCOc1ccc(Br)cc1S(=O)(=O)Nc1ccc(C(=O)Nc2ccccc2OC)cc1 | 15.4 | -2.5 | 4.8 | 4.7 | nt
Cc1noc(C)c1-c1ccc(C(=O)NC2CCCCC2)c2occc12 | -7.9 | nt | 6.9 | nt | nt
